Reference: ChEMBL document CHEMBL1150874, “Antiviral phenylpropanoid glycosides from the medicinal plant Markhamia lutea” (J Nat Prod, 1998)
≈ marks a conversion by molar mass, not a printed value.

Experiments:
[1] = Cytotoxicity against RSV long infected human Hep2 cells after 3 days; type: cell-based; conditions: HEp-2, 72 h
[2] = Cytotoxicity against mCMV RM-461 infected human Hep2 cells after 3 days; type: cell-based; conditions: HEp-2, 72 h
[3] = test system: Respiratory syncytial virus; assay: Antiviral activity against RSV long infected in human Hep2 cells assessed as virus-induced cytopathic effect after 3 days; type: functional, organism-based; conditions: HEp-2, 72 h
[4] = test system: Respiratory syncytial virus; assay: Antiviral activity against RSV A-2 infected in human Hep2 cells after 3 days by plaque neutralization assay; type: functional, organism-based; conditions: HEp-2, 72 h
[5] = Cytotoxicity against human Hep2 cells administered 3 hrs postinfection; type: cell-based; conditions: HEp-2, 3 h
In short: (§1)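 RSV (Long, CPE) in Hep-2 cells, seeded the day before at 10 000 cells/well in high-glucose DMEM with 2% or 10% heat-inactivated FBS. Virus (3000 PFU) or medium alone was adsorbed for 3 h at 37 °C, then 3-fold dilutions were added (eight concentrations, 830-0.38 or […] final). Incubation was 3 days at 37 °C, then neutral red stain. EC50 and IC50 were in µg/mL; SI = IC50/EC50.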

[6] = Selectivity index, ratio of EC50 for RSV long by cytopathic effect over IC50 for human Hep2 cells; type: functional, HEp-2
[7] = test system: Respiratory syncytial virus; assay: Antiviral activity against RSV infected in human Hep2 cells assessed as virus-induced cytopathic effect administered 3 hrs postinfection; type: functional, organism-based; conditions: HEp-2, 3 h; in short: as §1
[8] = Selectivity index, […] for human Hep2 cells administered 3 hrs after infection; type: functional, HEp-2; in short: as §1
[9] = Cytotoxicity against HSV2 infected human Hep2 cells after 3 days; type: cell-based; conditions: HEp-2, 72 h
[10] = test system: Human alphaherpesvirus 2; assay: Antiviral activity against HSV2 infected in human Hep2 cells assessed as virus-induced cytopathic effect after 3 days; type: functional, organism-based; conditions: Human alphaherpesvirus 2, HEp-2, 72 h
[11] = Selectivity index, ratio of EC50 for HSV2 by cytopathic effect over IC50 for human Hep2 cells; type: functional, HEp-2
[12] = Cytotoxicity against HSV1 infected human Hep2 cells after 3 days; type: cell-based; conditions: HEp-2, 72 h
[13] = Selectivity index, ratio of EC50 for HSV1 by cytopathic effect over IC50 for human Hep2 cells; type: functional, HEp-2
[14] = test system: Human alphaherpesvirus 1; assay: Antiviral activity against HSV1 infected in human Hep2 cells assessed as virus-induced cytopathic effect after 3 days; type: functional, organism-based; conditions: Human alphaherpesvirus 1, HEp-2, 72 h
[15] = Cytotoxicity against VZV 3CV-1 infected human Hep2 cells after 3 days; type: cell-based; conditions: HEp-2, 72 h
[16] = Selectivity index, […] for human Hep2 cells; type: functional, HEp-2
[17] = Cytotoxicity against RSV A-2 infected human Hep2 cells after 3 days; type: cell-based; conditions: HEp-2, 72 h
[18] = test system: Human alphaherpesvirus 3; assay: Antiviral activity against VZV 3CV-1 infected in human Hep2 cells after 3 days by plaque neutralization assay; type: functional, organism-based; conditions: Human alphaherpesvirus 3, HEp-2, 72 h
[19] = test system: Murine cytomegalovirus; assay: Antiviral activity against mCMV RM461 infected in human Hep2 cells assessed as virus-induced cytopathic effect after 3 days; conditions: HEp-2, 72 h
[20] = Selectivity index, ratio of EC50 for mCMV RM461 by cytopathic effect over IC50 for human Hep2 cells; type: functional, HEp-2

| Structure (SMILES) | EC50 [3] [µg/mL] | IC50 [5] [µg/mL] | Ratio IC50/EC50 [6] | EC50 [7] [µg/mL] | Ratio IC50/EC50 [8] | IC50 [9] [µg/mL] | IC50 ([1]; read-out: IC50) [µg/mL] | further results |
| --- | --- | --- | --- | --- | --- | --- | --- | --- |
| C[C@@H]1O[C@@H](O[C@@H]2[C@@H](O)[C@H](OCCc3ccc(O)c(O)c3)O[C@H](CO)[C@H]2OC(=O)/C=C/c2ccc(O)c(O)c2)[C@H](O)[C@H](O)[C@H]1O [ACETOSIDE] | 0.8 (≈ 1.28 µM) | 108 (≈ 173 µM) | 85 | 0.26 (≈ 0.416 µM) | 415 | 71 (≈ 114 µM) | – | IC50 [1]: 76.9 µg/mL (≈ 123 µM); IC50 [2]: 44 µg/mL (≈ 70.4 µM); EC50 [4]: 9.7 µg/mL (≈ 15.5 µM) |
| CC(=O)Oc1ccc(/C=C/C(=O)OC[C@H]2O[C@@H](OCCc3ccc(OC(C)=O)c(OC(C)=O)c3)[C@H](OC(C)=O)[C@@H](O[C@@H]3O[C@@H](C)[C@H](OC(C)=O)[C@@H](OC(C)=O)[C@H]3OC(C)=O)[C@@H]2OC(C)=O)cc1OC(C)=O [ISOVERBASCOSIDE NOAACETATE] | 3.4 (≈ 3.39 µM) | – | 3.3 | – | – | – | 11.2 (≈ 11.2 µM) | – |
| COc1cc(/C=C/C(=O)OC[C@H]2O[C@@H](OCCc3ccc(O)c(O)c3)[C@H](O[C@@H]3OC[C@](O)(CO)[C@@H]3O)[C@@H](O[C@@H]3O[C@@H](C)[C@H](O)[C@@H](O)[C@H]3O)[C@@H]2O)ccc1O [LUTEOSIDE C] | 15.5 (≈ 20.1 µM) | > 330 | 12 | 12 (≈ 15.6 µM) | >28 | – | 189 (≈ 245 µM) | – |
| CC(=O)O[C@@H]1[C@@H](OC(C)=O)[C@H](C)O[C@@H](O[C@@H]2[C@@H](OC(C)=O)[C@H](OCCc3ccc(O)c(O)c3)O[C@H](COC(=O)/C=C/c3ccc(O)c(O)c3)[C@H]2OC(C)=O)[C@@H]1OC(C)=O | 1.93 (≈ 2.31 µM) | – | 8.2 | – | – | – | 15.9 (≈ 19 µM) | – |
| Nc1nc2c(ncn2COCCO)c(=O)[nH]1 [ACYCLOVIR] | – | – | – | – | – | > 10 | – | EC50 [10]: 2.3 µg/mL (≈ 10.2 µM); Ratio IC50/EC50 [11]: >4.3; IC50 [12]: > 67 µg/mL; Ratio IC50/EC50 [13]: >250; EC50 [14]: 0.26 µg/mL (≈ 1.15 µM) |
| C[C@@H]1O[C@@H](O[C@@H]2[C@@H](O)[C@H](OCCc3ccc(O)c(O)c3)O[C@H](COC(=O)/C=C/c3ccc(O)c(O)c3)[C@H]2O)[C@H](O)[C@H](O)[C@H]1O [ISOACTEOSIDE] | 0.62 (≈ 0.993 µM) | 125 (≈ 200 µM) | 84 | 0.17 (≈ 0.272 µM) | 735 | 27 (≈ 43.2 µM) | 51.4 (≈ 82.3 µM) | IC50 [2]: 89 µg/mL (≈ 142 µM); EC50 [4]: 1.1 µg/mL (≈ 1.76 µM); IC50 [12]: 30 µg/mL (≈ 48 µM); IC50 [15]: 75 µg/mL (≈ 120 µM) |
| C[C@@H]1O[C@@H](O[C@H]2[C@H](O)[C@@H](COC(=O)/C=C/c3ccc(O)c(O)c3)O[C@@H](OCCc3ccc(O)c(O)c3)[C@@H]2O[C@@H]2OC[C@](O)(CO)[C@@H]2O)[C@H](O)[C@H](O)[C@H]1O [LUTEOSIDE B] | 3.4 (≈ 4.49 µM) | 180 (≈ 238 µM) | >19 | 0.23 (≈ 0.304 µM) | 780 | 90 (≈ 119 µM) | > 67 | IC50 [12]: 93 µg/mL (≈ 123 µM) |
| NC(=O)c1ncn([C@@H]2O[C@H](CO)[C@@H](O)[C@H]2O)n1 [RIBAVIRIN] | 1.8 (≈ 7.37 µM) | 25 (≈ 102 µM) | 19 | 2.3 (≈ 9.42 µM) | 10.8 | – | 35 (≈ 143 µM) | EC50 [4]: 2.2 µg/mL (≈ 9.01 µM); Ratio IC50/EC50 [16]: 11; IC50 [17]: 25 µg/mL (≈ 102 µM) |
| CC(=O)OC[C@H]1O[C@@H](OCCc2ccc(OC(C)=O)c(OC(C)=O)c2)[C@H](OC(C)=O)[C@@H](O[C@@H]2O[C@@H](C)[C@H](OC(C)=O)[C@@H](OC(C)=O)[C@H]2OC(C)=O)[C@@H]1OC(=O)/C=C/c1ccc(OC(C)=O)c(OC(C)=O)c1 [VERBASCOSIDE NONAACETATE] | – | – | – | – | – | – | 33.7 (≈ 33.6 µM) | – |
| Nc1nc2c(ncn2COC(CO)CO)c(=O)[nH]1 [GANCICLOVIR] | – | – | – | – | – | – | – | EC50 [18]: 26.7 µg/mL (≈ 105 µM); IC50 [2]: > 100 µg/mL; EC50 [19]: 5 µg/mL (≈ 19.6 µM); IC50 [15]: 840 µg/mL (≈ 3290 µM); Ratio IC50/EC50 [20]: >20 |
| CC(=O)OC[C@H]1O[C@@H](OCCc2ccc(O)c(O)c2)[C@H](OC(C)=O)[C@@H](O[C@@H]2O[C@@H](C)[C@H](OC(C)=O)[C@@H](OC(C)=O)[C@H]2OC(C)=O)[C@@H]1OC(=O)/C=C/c1ccc(O)c(O)c1 | 5.87 (≈ 7.03 µM) | – | 4.4 | – | – | – | 26.2 (≈ 31.4 µM) | – |
| CC(=O)OC[C@H]1O[C@@H](OCCc2ccc(O)c(O)c2)[C@H](O[C@@H]2OC[C@](O)(CO)[C@@H]2O)[C@@H](O[C@@H]2O[C@@H](C)[C@H](O)[C@@H](O)[C@H]2O)[C@@H]1OC(=O)/C=C/c1ccc(O)c(O)c1 [LUTEOSIDE A] | 0.87 (≈ 1.09 µM) | 180 (≈ 225 µM) | 89 | 11 (≈ 13.8 µM) | 16 | – | 77 (≈ 96.4 µM) | – |
